Bioassay records from PubChem BioAssay.
SIRT5 block – inhibitors of human sirtuin-5 desuccinylase; inhibition, % at 15 µM; Purified SirT5, succinyl-peptide AMC, trypsin-coupled fluorescence; Q9NXA8; 330,000 tested, 1.1% active; in the data active = inhibition above about 15%; inconclusive = no clear call, values can overlap the other calls
Target sequence (Q9NXA8 whole entry, looked up): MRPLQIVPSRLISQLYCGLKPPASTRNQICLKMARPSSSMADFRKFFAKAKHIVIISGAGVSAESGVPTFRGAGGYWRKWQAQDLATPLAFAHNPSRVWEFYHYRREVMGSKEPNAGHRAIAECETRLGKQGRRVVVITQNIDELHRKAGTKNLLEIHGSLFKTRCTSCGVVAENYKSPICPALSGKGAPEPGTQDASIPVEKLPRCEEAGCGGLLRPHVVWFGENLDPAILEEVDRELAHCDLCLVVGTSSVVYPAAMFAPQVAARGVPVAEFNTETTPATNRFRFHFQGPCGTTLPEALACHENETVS
FN deposition inh – fibronectin deposition inhibition | AH1F fibroblasts, Alexa488-fibronectin deposition fluorescence, overnight | inhibition, % at 12.6 µM | 350,000 tested, 0.086% active | AID 743247;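 active = mean inhibition across replicates of 30% or more, regardless of how many single replicates reach that level; inconclusive = mean under 30% yet at least half of replicates reach 30%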
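Material: AH1F fibroblast monolayer depositing Alexa488-labelled fibronectin into matrix | Input: 10000 AH1F cells/well | Medium: DMEM plus 2% serum, read in PBS | Reagent: Alexa488-fibronectin, 24 nM final in well | Compound dosing: One dose per compound, pinned | Schedule: 1 h adhesion, overnight exposure | Measured by: Fluorescence at 485 nm excitation, 525 nm emission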
ERAP1 inh – inhibitors of human ERAP1 aminopeptidase; Q9NZ08; recombinant ERAP1, Leu-AMC fluorescence, 60 min; inhibition, % at 10.7 µM; 340,000 tested, 0.15% active; AID 652197;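 active = mean replicate inhibition of at least 30%, or all replicates individually reaching that 30% level; inactive = mean below 30% and not every replicate reaching it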
PGC1a acetyl inh – modulators of PGC1a acetylation | U2OS PGC1a acetylation, AlphaScreen anti-acetyl-lysine; with virally co-expressed GCN5 acetyltransferase | inhibition, % at 15.6 µM | 350,000 tested, 0.17% active;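 active = every replicate shows inhibition of at least 40%; inconclusive = mean inhibition at least 40% but some replicate below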
FGF22 binding – shifts melting point of recombinant human FGF22. recombinant FGF22 thermal shift, SYPRO orange fluorescence; percent of sucrose octasulfate shift, DMSO zero. activity (Tm shift, normalised), % at 9.99 µM. 340,000 tested, 1.5% active;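 active = mean Tm shift, scaled 0 neutral to 100 positive control, at about 1.3% or above, every replicate too, limit read from the data; inconclusive = no clear call, values can overlap the other calls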
Target sequence (Q9HCT0 whole entry, looked up): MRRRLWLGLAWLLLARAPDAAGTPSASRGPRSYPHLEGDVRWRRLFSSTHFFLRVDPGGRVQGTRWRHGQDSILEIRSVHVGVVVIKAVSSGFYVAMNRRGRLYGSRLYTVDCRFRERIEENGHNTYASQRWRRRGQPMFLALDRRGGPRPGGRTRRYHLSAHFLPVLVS
Numbers stand for hits; - = inactive; ? = inconclusive; . = no result shown; ! = a repeat was not active. Only some compounds are listed: those with a hit (about 2.2% of all), similar ones and a draw of the others.

SMILES | SIRT5 block | FN deposition inh | ERAP1 inh | PGC1a acetyl inh | FGF22 binding
CC(=O)Nc1ccc(/C=N/NC(=O)c2cc(-c3ccco3)nc3ccccc23)cc1 | - | - | - | - | -
Cc1ccc(C(=O)N2CCCC(Nc3ccc(F)c(F)c3)C2)cn1 (stereo not given) | - | - | - | . | -
CCOC(=O)n1c(=O)n(Cc2ccccc2)c2ccccc21 | . | . | . | - | .
COC(=O)C1=NNC(C(=O)c2ccco2)C1c1ccccc1 (stereo not given) | 21.9 | . | - | . | -
C[C@@H]1CCCCO[C@H](CN(C)Cc2ccc(C(F)(F)F)cc2)[C@H](C)CN([C@@H](C)CO)C(=O)c2cc(NS(=O)(=O)c3ccccc3)ccc2O1 | - | - | - | - | .
CN(C(=O)COC(=O)c1ccccc1NC(=O)c1ccco1)C1CCS(=O)(=O)C1 (stereo not given) | - | - | - | . | -
CCOC(=O)N1CCN(C(=O)/C(=C\c2cccs2)NC(=O)c2cccs2)CC1 | - | - | - | . | -
CSc1nc(N)nc2c1ncn2CC(=O)NCC1CCCO1 (stereo not given) | 31 | - | - | - | -
OC(CSc1nc(-c2ccccc2)c(-c2ccccc2)o1)CC(O)c1ccccc1 (stereo not given) | - | . | - | - | -
Cc1ccc(S(=O)(=O)Nc2cccc3c2O[C@@H](CN(C)Cc2ccc4c(c2)OCO4)[C@@H](C)CN([C@@H](C)CO)C3=O)cc1 | - | . | - | - | -
COCC(=O)N1C[C@H]2[C@@H](c3ccccc31)[C@H](CO)N2C(=O)C1CCOCC1 | - | . | - | - | -
CN(C)C(=O)c1cccc(-c2ccc([C@@H]3[C@@H](CO)N4C(=O)CN(C(=O)C5CCCC5)C[C@@H]34)cc2)c1 | - | - | - | - | -
Cn1c(=O)n(C)c2cc(NS(=O)(=O)c3ccc(Cl)s3)ccc21 | 18 | - | - | - | -
CN(CC(=O)NCCc1ccc(S(N)(=O)=O)cc1)c1ccccc1 | - | - | - | - | 43.1
COCCCNC(=O)CSc1nc2c(sc(=S)n2-c2cc(Cl)ccc2OC)c(=O)[nH]1 | - | - | - | . | 3.0
N#CCC(=O)N/N=C/c1ccccc1Cl | - | - | - | . | 44
C[C@@H]1CCCCO[C@@H](CN(C)S(C)(=O)=O)[C@H](C)CN([C@@H](C)CO)C(=O)c2cc(NS(=O)(=O)c3ccc(Cl)cc3)ccc2O1 | - | - | - | - | -
CC(C)CC#Cc1ccc2c(c1)O[C@H](CN(C)Cc1cccnc1)[C@@H](C)CN([C@H](C)CO)S2(=O)=O | - | - | - | - | -
C[C@@H]1CN([C@@H](C)CO)S(=O)(=O)c2ccc(C3=CCCCC3)cc2O[C@@H]1CN(C)S(=O)(=O)c1ccc(F)cc1 | 22 | . | - | - | -
O=Cc1c(Cl)nc2ccccn12 | - | - | - | - | -
O=C(OCc1nnc(-c2ccccc2)o1)c1ccc2c(c1)OCCO2 | . | . | . | - | .
C[C@H](CO)N1C[C@H](C)[C@@H](CN(C)Cc2ccccc2)Oc2cc(C3=CCCC3)ccc2S1(=O)=O | 17 | . | - | - | -
COc1ccc(NC(=O)N(C)C[C@@H]2Oc3c(NS(=O)(=O)c4ccc(Cl)cc4)cccc3C(=O)N([C@H](C)CO)C[C@@H]2C)cc1 | - | - | - | - | -
Cc1cccc(N2CCN(C(=S)c3ccccc3)CC2)c1 | - | - | - | . | 44
COC(=O)C[C@H]1CC[C@H]2[C@@H](COc3ccc(NC(=O)c4cc(F)cc(F)c4)cc3C(=O)N2C)O1 | . | - | . | - | -
SMILES | SIRT5 block | FN deposition inh | ERAP1 inh | PGC1a acetyl inh | FGF22 binding
COCC(=O)Nc1ccc2c(c1)C(=O)N(C)C[C@H](OC)[C@@H](C)CN(CC1CCCCC1)[C@@H](C)CO2 | - | - | - | - | -
Nc1c(C=C2C=CC(=O)C=C2)c(=O)nc2sc(CC(=O)N3CCOCC3)nn12 | 23 | - | - | . | -
C[C@H]1CN([C@@H](C)CO)C(=O)c2cccc(NC(=O)c3cnccn3)c2O[C@H]1CN(C)S(=O)(=O)c1cccs1 | - | - | - | - | -
Nc1nc(-c2ccc(Cl)cc2)nc(-c2ccc(Cl)cc2)n1 | 29.0 | - | . | - | -
N#C/C(=C\Nc1ccccc1SC(F)(F)F)c1nc(-c2ccc(F)cc2)cs1 | 19 | . | - | - | -
CC(C)[C@H]1CCc2cnnn2COC[C@@H](c2ccccc2)NC1=O | . | - | . | . | .
CCn1c(C)c2c([n+]1CC)CC(C)(C)CC2=O | - | . | 109 | - | -
Cc1cc(NC(=S)NC(=O)c2ccco2)c2ccccc2n1 | - | - | - | . | 43.0
O=C(c1ccccc1)N1CCN=C1c1ccccc1 | . | - | . | - | .
C[C@H]1CN([C@@H](C)CO)C(=O)c2c(c3ccccc3n2C)-c2ccccc2CO[C@@H]1CN(C)Cc1cccc(F)c1 | 18 | - | - | . | .
Cc1ccc(S(=O)(=O)N2CCCCC2)cc1C(=O)N(C)CC(=O)Nc1ccc(Cl)c(C(F)(F)F)c1 | - | - | - | . | -
O=C(c1ccc2c3c(cccc13)CC2)C1CCCN(Cc2ccncc2)C1 (stereo not given) | - | - | . | - | -
CCOC(=O)C1=CCN(S(=O)(=O)c2ccc(Br)cc2)C1c1cccc(C)c1 (stereo not given) | . | - | - | - | -
O=C(CN1CC(c2ccccc2)CC1=O)N/N=C/c1cc(Br)ccc1O (stereo not given) | 20 | - | - | . | -
O=c1[nH]c(CN2CCN(S(=O)(=O)/C=C/c3ccccc3)CC2)nc2ccccc12 | 16 | - | - | - | -
COc1ccccc1C(O)(C(=O)NNc1cccc(C)c1)c1ccccc1OC | - | . | - | . | -
CCC(C)C(NC(=O)OC(C)(C)C)C(=O)NC(C)C(N)=O (stereo not given) | - | - | - | . | 43
O=C(Oc1cccc(C(=S)N2CCOCC2)c1)c1ccc([N+](=O)[O-])cc1[N+](=O)[O-] | 101 | - | - | . | -
COc1ccc(S(=O)(=O)N(C)C[C@@H]2Oc3ccc(NC(=O)CCC(F)(F)F)cc3C(=O)N([C@H](C)CO)C[C@H]2C)cc1 | 34 | - | - | - | -
CSCCC(NC(=O)c1ccc(C(C)(C)C)cc1)C(=O)O (stereo not given) | - | - | - | . | 44
Cc1cc(C)n2cc(CSCC(=O)O)nc2n1 | . | - | . | . | .
CN(C)CC(=O)Nc1ccc2c(c1)[C@H]1C[C@H](CC(=O)N3CCc4ccccc4C3)O[C@@H](CO)[C@H]1O2 | - | - | - | - | -
S=c1cnc2ccccc2[nH]1 | - | - | - | . | 43.2
COc1ccc(S(=O)(=O)N(C)C[C@H]2Oc3ccc(NC(=O)NC4CCCCC4)cc3C(=O)N([C@H](C)CO)C[C@@H]2C)cc1 | 20! | - | - | - | -
CO[C@H]1CN(C)C(=O)c2ccc(NC(=O)c3cnccn3)cc2OC[C@@H](C)NC[C@@H]1C | . | - | . | - | .
CCn1nc(C)c(/C=C/C(=O)Nc2ccc(C)cc2C)c1C | 36.9 | - | - | . | .
NC(=O)c1ncc(C(F)(F)F)cc1Cl | - | - | - | . | -
